# Test system: not listed separately
# Test: Partition coefficient at pH 7.4 by shake-flask method
# Assay type: physicochemical
# Settings: octanol/water
# Procedure, shortened: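 Octanol-water partition coefficient by shake-flask at pH 7.4, reported with SEM.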
row,SMILES,logD
1,O=C(NO)c1cc(N(CCCl)CCCl)c([N+](=O)[O-])cc1[N+](=O)[O-],1.22

# Test system: V79
# Test: Antiproliferative activity against chinese hamster wild-type V79 NTR-ve cells after 18 hrs
# Assay type: functional, cell-based
# Settings: Cricetulus griseus, V79, 18 h
row,SMILES,IC50
1,O=C(NO)c1cc(N(CCCl)CCCl)c([N+](=O)[O-])cc1[N+](=O)[O-],51 µM

# Test system: V79
# Test: Antiproliferative activity against chinese hamster V79 NTRpuro cells after 18 hrs
# Assay type: functional, cell-based
# Settings: Cricetulus griseus, V79, 18 h
row,SMILES,IC50
1,O=C(NO)c1cc(N(CCCl)CCCl)c([N+](=O)[O-])cc1[N+](=O)[O-],1360 nM

# Test system: V79
# Test: Selectivity ratio of IC50 for V79 NTR-ve cells to IC50 for V79 NTRpuro cells
# Assay type: functional, Cricetulus griseus
# Settings: not given
row,SMILES,Ratio IC50
1,O=C(NO)c1cc(N(CCCl)CCCl)c([N+](=O)[O-])cc1[N+](=O)[O-],42

# Test system: EMT6
# Test: Antiproliferative activity against mouse wild type EMT6 NTR-ve cells after 18 hrs
# Assay type: functional, cell-based
# Settings: EMT6, 18 h
row,SMILES,IC50
1,O=C(NO)c1cc(N(CCCl)CCCl)c([N+](=O)[O-])cc1[N+](=O)[O-],96 µM

# Test system: EMT6
# Test: Antiproliferative activity against mouse EMT6 NTRpuro cells after 18 hrs
# Assay type: functional, cell-based
# Settings: EMT6, 18 h
row,SMILES,IC50
1,O=C(NO)c1cc(N(CCCl)CCCl)c([N+](=O)[O-])cc1[N+](=O)[O-],880 nM

# Test system: EMT6
# Test: Selectivity ratio of IC50 for EMT6 NTR-ve cells to IC50 forEMT6 NTRpuro cells
# Assay type: functional, Mus musculus
# Settings: not given
row,SMILES,Ratio IC50
1,O=C(NO)c1cc(N(CCCl)CCCl)c([N+](=O)[O-])cc1[N+](=O)[O-],110

# Test system: WiDr
# Test: Antiproliferative activity against human wild type WiDr NTR-ve cells after 18 hrs
# Assay type: functional, cell-based
# Settings: not given
row,SMILES,IC50
1,O=C(NO)c1cc(N(CCCl)CCCl)c([N+](=O)[O-])cc1[N+](=O)[O-],111 µM

# Test system: WiDr
# Test: Antiproliferative activity against human WiDr NTRneo cells after 18 hrs
# Assay type: functional, cell-based
# Settings: not given
row,SMILES,IC50
1,O=C(NO)c1cc(N(CCCl)CCCl)c([N+](=O)[O-])cc1[N+](=O)[O-],2010 nM

# Test system: WiDr
# Test: Selectivity ratio of IC50 for WiDr NTR-ve cells to IC50 for WiDr NTRneo cells
# Assay type: functional, Homo sapiens
# Settings: not given
row,SMILES,Ratio IC50
1,O=C(NO)c1cc(N(CCCl)CCCl)c([N+](=O)[O-])cc1[N+](=O)[O-],55

# Test system: not listed separately
# Test: Antiproliferative activity against human wild type Skov3 NTR-ve cells after 18 hrs
# Assay type: functional, cell-based
# Settings: not given
row,SMILES,IC50
1,O=C(NO)c1cc(N(CCCl)CCCl)c([N+](=O)[O-])cc1[N+](=O)[O-],200 µM

# Test system: V79
# Test: Clonogenic survival of V79 NTRoua cells after 5 hrs by MCL assay
# Assay type: functional, Cricetulus griseus
# Settings: not given
row,SMILES,Activity
1,O=C(NO)c1cc(N(CCCl)CCCl)c([N+](=O)[O-])cc1[N+](=O)[O-],>1400 µM

# Test system: not listed separately
# Test: Antiproliferative activity against human Skov3 NTRneo cells after 18 hrs
# Assay type: functional, cell-based
# Settings: SK-OV-3, 18 h
row,SMILES,IC50
1,O=C(NO)c1cc(N(CCCl)CCCl)c([N+](=O)[O-])cc1[N+](=O)[O-],1570 nM

# Test system: not listed separately
# Test: Selectivity ratio of IC50 for Skov3 NTR-ve cells to IC50 for Skov3 NTRneo cells
# Assay type: functional, Homo sapiens
# Settings: not given
row,SMILES,Ratio IC50
1,O=C(NO)c1cc(N(CCCl)CCCl)c([N+](=O)[O-])cc1[N+](=O)[O-],124

# Test system: V79
# Test: Clonogenic survival of 3% V79 NTRpuro cells in co-cultures with 97% V79 NTRoua after 5 hrs by MCL assay
# Assay type: functional, Cricetulus griseus
# Settings: not given
# Procedure, shortened: (§1)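 Multicellular layer cocultures of 3% V79-NTRpuro activators and 97% V79oua NTR-ve targets (ouabain-resistant), exposed to prodrug for 5 h. MCLs were then trypsin-dissociated and plated in ouabain or puromycin selective media for clonogenic survival. C10 (10% survival) interpolated for activators and targets; AC/TC ratio derived. Mean with SEM or range over independent experiments.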
row,SMILES,Activity
1,O=C(NO)c1cc(N(CCCl)CCCl)c([N+](=O)[O-])cc1[N+](=O)[O-],43 µM

# Test system: V79
# Test: Clonogenic survival of 97% V79 NTRoua cells in co-cultures with 3% V79 NTRpuro cells after 5 hrs by MCL assay
# Assay type: functional, Cricetulus griseus
# Settings: not given
# Procedure, shortened: as §1
row,SMILES,Activity
1,O=C(NO)c1cc(N(CCCl)CCCl)c([N+](=O)[O-])cc1[N+](=O)[O-],>300 µM

# Test system: not listed separately
# Test: Toxicity in ip dosed CD1 nude mouse in DMSO
# Assay type: organism-based
# Settings: in vivo
# Procedure, shortened: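 Maximum tolerated dose (MTD) determined in CD-1 nude mice after a single i.p. injection of prodrug, given in the vehicle named in each line.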
row,SMILES,MTD
1,O=C(NO)c1cc(N(CCCl)CCCl)c([N+](=O)[O-])cc1[N+](=O)[O-],133 µmol/kg

# Test system: EMT6
# Test: Antitumor activity against mixed mouse EMT6/EMT6 NTRpuro cells injected in CD1 nude mouse assessed as cell kill at 133 umol/kg, ip in DMSO after 18 hrs
# Assay type: functional
# Settings: not given
row,SMILES,LCK
1,O=C(NO)c1cc(N(CCCl)CCCl)c([N+](=O)[O-])cc1[N+](=O)[O-],0.38

# Test system: not listed separately
# Test: Solubility in alpha MEM
# Assay type: physicochemical
# Settings: not given
# Procedure, shortened: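 Solubility (mM) in α-MEM with 5% fetal calf serum at ambient temperature, measured by HPLC.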
row,SMILES,solubility
1,O=C(NO)c1cc(N(CCCl)CCCl)c([N+](=O)[O-])cc1[N+](=O)[O-],1400 µM

# Test system: not listed separately
# Test: Stability in alpha MEM at 37 degC after 24 hrs
# Assay type: physicochemical
# Settings: read-out: Stability
# Procedure, shortened: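 Percent parent compound remaining, by HPLC, after holding in α-MEM with 5% fetal calf serum at 37 °C for 24 h.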
row,SMILES,remaining at 24 h
1,O=C(NO)c1cc(N(CCCl)CCCl)c([N+](=O)[O-])cc1[N+](=O)[O-],91%
